# Test results from the array DNA melting data of Ke et al. (doi:10.1101/2024.01.08.574731).
# Tests used:
# [1] = melting temperature; fluorescence melt of hairpins on a sequencing array, two-state fit, raised by 9.35 °C to match UV melts; details: sodium 0.088 M
# Procedure, shortened: (§1)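 Two-state fits, bootstrapped, provided melting temperature and folding enthalpy from Cy3 fluorescence normalised to pre-quench Cy3 and to control constructs. Library hairpins with annealed Cy3 and quencher oligos were imaged on a sequenced MiSeq flow cell in 50 mM Na-HEPES pH 8.0, 25 mM NaCl, at 2.5 °C intervals up to 60 °C. Four replicates were combined with inverse-variance weighting. A 9.35 °C upward shift was applied to fitted temperatures to match UV melts.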
# [2] = folding enthalpy; higher = less favourable; fluorescence melt of hairpins on a sequencing array, two-state fit; details: sodium 0.088 M
# Procedure, shortened: as §1
Sequence,Tm [1] [°C],folding enthalpy [2] [kcal/mol]
GGTGTAACGAAAGTTACC (((..(((....)))))),42.9,-14.3
GTAGCTCGAAAGAGATAC (((.(((....))).))),54.9,-43.5
GATCGTAATACGATC ((((((...)))))),53.5,-41.5
GATCTTAGGGAAGATC ((((((....)))))),41.5,-26.3
GATCAAGCAATTGATC ((((((....)))))),48.8,-34.1
GCAACTGGAAACAGTTGC (((((((....))))))),67.1,-47.5
GACACCGAAAGGTTGGTC ((((((....)))..))),40.8,-16.6
GGGGTTCGAAAGAACCC (((.(((....)))))),69.3,-17.9
GGCCACGAAAGTGCCGCC ((((((....)))..))),59.8,-32
GATTCACGAAAGTGGATC (((.(((....))).))),52.5,-39.1
GATCACTCATGTGATC ((((((....)))))),57,-40.5
GATCCAATCGTGGATC ((((((....)))))),49,-38.5
GCCAGCGAAAGCTGAGGC ((((((....)))..))),53.5,-15.5
GGAAGGCCGAAAGGCTCC (((..(((....)))))),34.6,-11.9
TTACCGAAAGGTAA (((((....))))),50.4,-16.7
GGAAACGAAAGTTGCTCC ((((((....)))..))),27.1,-12.8
GTGACTGGAAACAATCAC ((((.((....)).)))),36,-20.1
GATCACCGTCGTGATC ((((((....)))))),55.2,-39
GTGTATACGAAAGTACAC (((..(((....)))))),41.1,-23.2
GTCGAAGGAAACTTCAAC ((.((((....)))).)),26.9,-12.4
GTATAGGAAACTATAC ((((((....)))))),41.5,-25.8
GCGGACAGCCGC ((((....)))),53.8,-17.4
GGAACAGCGAAAGCTTCC (((..(((....)))))),35.5,-18.4

Sequence,Tm [1] [°C],folding enthalpy [2] [kcal/mol]
GCCTCGGGAAACCGGGGC (((.(((....))).))),66.3,-36.4
GCTACGCGAAAGCGGCGC ((..(((....)))..)),60.5,-19.6
GAAGCTGAAAAGCTTC ((((((....)))))),58.3,-31.2
GCCCGTCGAAAGACAGGC (((.(((....))).))),55.3,-39
GCACTGAAAAGTGC (((((....))))),61,-35.1
GTGGGTGGAAACATCCAC ((((.((....)).)))),53.5,-32.4
GCACTGCGAAAGCACCGC ((..(((....)))..)),29.5,-9.03
GGGTTCGGAAACGAACTC (.(((((....))))).),53.8,-23.3
GTCTTGGAAACAAGAC ((((((....)))))),54.9,-35.3
GGGAGAACGAAAGTTCCC (((..(((....)))))),47.7,-17.1
GTTTAGGCGAAAGCCAAC (((..(((....)))))),33.3,-10.1
GAGATAGGAAACTGTCTC ((((.((....)).)))),41.3,-29.5
GCTAAGTCGAAAGACAGC (((..(((....)))))),41.2,-20.2
GTCTACGAAAGTAACGAC ((((((....)))..))),31.3,-16.4
GACGAGGGAAACCTCATC ((.((((....)))).)),31.2,-20.3
GGGAATCGAAAGATCCC (((.(((....)))))),49.7,-24.6
GTGTAGGGAAACTTACAC (((((.(....).))))),42,-21.3
GAAGCACGAAAGTGTTTC (((.(((....))).))),51.1,-35.2
GATCAAGGAAACTTGATC (((((((....))))))),54,-46.6
GATCCCACCGGGATC ((((((...)))))),66.7,-28.9
GGCCGAGCGAAAGCTGCC (((..(((....)))))),50.7,-21.4
GCACTGCGAAAGCGGAGC ((.(.((....)).).)),49.9,-19.8
GGCAGATCGAAAGATGCC (((..(((....)))))),49.4,-26.8

Sequence,Tm [1] [°C],folding enthalpy [2] [kcal/mol]
GCGACGCGAAAGCGCGGC ((..(((....)))..)),55.7,-13.1
GTAGTGCGAAAGCATTAC (((.(((....))).))),51,-25.6
GGGTTTGGAAACAAGCCC (((.(((....))).))),52.7,-32.1
GGGCGGGGAAACCCGCTC (.(((((....))))).),64.7,-15.2
GACGTTGCGAAAGCAGTC (((..(((....)))))),49.9,-16.5
GATCCCCGCAGGGATC ((((((....)))))),62.8,-18.1
GGTTCACGAAAGTGCACC (((.(((....))).))),50.5,-29.7
GGCAATCGAAAGATGCC (((.(((....)))))),56.5,-40.3
GGACCCACGAAAGTGTCC (((..(((....)))))),36.4,-14.4
GTCCGGTCGAAAGACGAC (((..(((....)))))),38.5,-12.6
GCAGTCGAAAGACGTGC ((((((....))).))),51.8,-17.4
GGCGTAACGAAAGTTGCC (((..(((....)))))),48.9,-25.3
CGTGCCGGAAACGGAACG (((.(((....))).))),55.9,-37.7
GATCTGCCGAAAGGCATC (((..(((....)))))),24.6,-6.41
GAGTGAGGAAACTCATTC ((.((((....)))).)),38.5,-23.5
GCTAAGCGAAAGCTGAGC (((.(((....))).))),56.1,-42.3
GATCCCCGTTGGGATC ((((((....)))))),62.2,-32.3
GGATGCGAAAGCAGCTCC ((((((....)))..))),47.5,-11.3
GACACAGGAAACTACGTC (((..((....))..))),28.8,-17
GTGCACGGAAACGTGTAC ((.((((....)))).)),55.8,-41.8
GCTTTGCGAAAGCATAGC (((.(((....))).))),53.2,-47.2
GGGTCCGAAAGGAACCC ((((((....))).))),64.1,-22.1
GCTACCCGAAAGGGAGC (((.(((....)))))),55.5,-23.1

Sequence,Tm [1] [°C],folding enthalpy [2] [kcal/mol]
GGTGTAGGAAACCACACC (((((.(....).))))),47.4,-32.9
GTCATCGAAAGATCAGAC ((((((....)))..))),26.5,-16.7
GCACGGCGAAAGCGGAGC ((.(.((....)).).)),44.7,-17.7
CGTCCGGAAACGGAGACG ((((((....)))..))),45.3,-21.4
GGCCAACGAAAGTTAGCC (((.(((....))).))),50.1,-29.1
GTGTACGGAAACGTACGC (.(((((....))))).),55.1,-20.6
GATGATACGAAAGTAATC (((..(((....)))))),27.5,-16.5
GCCACGGGAAACCGCAGC ((..(((....)))..)),34.1,-17.4
GAGGCTGGAAACAGCCCC (.(((((....))))).),46.1,-8.68
GATCATTGTTATGATC ((((((....)))))),47.3,-37
GCGTCCTCGAAAGAGCGC (((..(((....)))))),48.4,-24.9
GTCGTCGAAAGACGAGAC ((((((....)))..))),49.8,-10.8
GCATCGGGAAACTGATGC (((((.(....).))))),55.7,-37.2
GCAGCGCGAAAGCACCGC ((.(.((....)).).)),41.3,-21.5
GATCTTCCTCAAGATC ((((((....)))))),42,-30.1
GAATGAGGAAACTCATCC (.(((((....))))).),29.9,-17.4
GTGCGTGGAAACACACAC (((.(((....))).))),48.6,-37.9
GCGGTCGAAAGACGCCGC ((((((....)))..))),56.4,-19.9
GATCCCAACTGGGATC ((((((....)))))),63.4,-39.5
GGAGGCGGAAACGTCTCC ((((.((....)).)))),58.9,-49.2
GGAAGGGGAAACCCCTCC (((.(((....))).))),45,-21.1
GTATCTCGAAAGAGTTAC (((.(((....))).))),36.4,-26.6
GATCTTTTCAAAGATC ((((((....)))))),48.7,-43.6
